Laboratory results as given in ChEMBL document CHEMBL1142436, “Design and synthesis of 4-substituted indolo[3,2-e][1,2,3]triazolo[1,5-a]pyrimidine derivatives with antitumor activity” (2008).
One block for each molecule: values may come before it.

Experiments:
Assay type in all cases: functional
[1] = tested on: NCI-H460; test: Antitumor activity against human NCI-H460 cells at 0.1 mM after 48 hrs
Method in brief: (§1)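 Prescreen run under the NCI Developmental Therapeutic Program. Agents were tested at a single concentration of 10^-4 M against a three-line panel (MCF7, NCI-H460, SF-268).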

[2] = tested on: MCF7; test: Antitumor activity against human MCF7 cells at 0.1 mM after 48 hrs; method in brief: as §1
[3] = tested on: SF-268; test: Antitumor activity against human SF268 cells at 0.1 mM after 48 hrs; method in brief: as §1
[4] = tested on: SF-268; test: Growth inhibition of human SF268 cells after 48 hrs; conditions: SF-268, 48 h
Method in brief: (§2)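 NCI ~60-line screen. Cells were grown in RPMI 1640 with 5% FBS and 2 mM L-glutamine and plated at 5000–40000 cells/well. After a 24 h preincubation, five drug concentrations from DMSO stocks were added for 48 h at 37 °C. Cells were TCA-fixed, stained with SRB and read at 515 nm. GI50 was taken from time-zero and control absorbances and reported as pGI50.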

[5] = tested on: SF-539; test: Growth inhibition of human SF539 cells after 48 hrs; conditions: SF-539, 48 h; method in brief: as §2
[6] = tested on: SN12C; test: Growth inhibition of human SN12C cells after 48 hrs
Method in brief: (§3)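 NCI 60-line screen: cells in RPMI 1640 with 5% FBS and 2 mM L-glutamine, plated at 5000–40000 cells/well, grown 24 h (37 °C, 5% CO₂), then exposed to five 10-fold or ½-log dilutions (DMSO stock) for 48 h. Fixed with TCA (final 10% for adherent cells, 16% for suspension cells), then SRB stained with absorbance at 515 nm. GI50 from percentage growth relative to time-zero and control wells.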

[7] = tested on: SNB-75; test: Growth inhibition of human SNB75 cells after 48 hrs; conditions: SNB-75, 48 h; method in brief: as §3
[8] = tested on: T47D; test: Growth inhibition of human T47D cells after 48 hrs; method in brief: as §3
[9] = tested on: UACC-257; test: Growth inhibition of human UACC257 cells after 48 hrs; conditions: UACC-257, 48 h; method in brief: as §3
[10] = tested on: Malme-3M; test: Growth inhibition of human MALME3M cells after 48 hrs; method in brief: as §2
[11] = tested on: OVCAR-4; test: Growth inhibition of human OVCAR4 cells after 48 hrs; conditions: OVCAR-4, 48 h; method in brief: as §2
[12] = tested on: CAKI-1; test: Growth inhibition of human CAKI1 cells after 48 hrs; conditions: CAKI-1, 48 h; method in brief: as §2
[13] = tested on: HOP-62; test: Growth inhibition of human HOP62 cells after 48 hrs; conditions: HOP-62, 48 h; method in brief: as §2
[14] = tested on: SNB-19; test: Growth inhibition of human SNB19 cells after 48 hrs; conditions: SNB-19, 48 h; method in brief: as §3
[15] = tested on: HT-29; test: Growth inhibition of human HT29 cells after 48 hrs; conditions: HT-29, 48 h; method in brief: as §2
[16] = tested on: ACHN; test: Growth inhibition of human ACHN cells after 48 hrs; method in brief: as §2
[17] = tested on: UACC-62; test: Growth inhibition of human UACC62 cells after 48 hrs; conditions: UACC-62, 48 h; method in brief: as §3
[18] = tested on: NCI-H23; test: Growth inhibition of human NCI-H23 cells after 48 hrs; conditions: Homo sapiens, NCI-H23, 48 h; method in brief: as §2
[19] = tested on: 786-0; test: Growth inhibition of human 786-0 cells after 48 hrs; conditions: 786-0, 48 h; method in brief: as §2
[20] = tested on: SK-MEL-28; test: Growth inhibition of human SK-MEL28 cells after 48 hrs; conditions: SK-MEL-28, 48 h; method in brief: as §2
[21] = tested on: UO-31; test: Growth inhibition of human UO31 cells after 48 hrs; conditions: UO-31, 48 h; method in brief: as §3
[22] = tested on: CCRF-CEM; test: Growth inhibition of human CCRF-CEM cells after 48 hrs; method in brief: as §2
[23] = tested on: MDA-MB-435; test: Growth inhibition of human MDA-MB435 cells after 48 hrs; conditions: MDA-MB-435, 48 h; method in brief: as §2
[24] = tested on: HL-60; test: Growth inhibition of human HL60 cells after 48 hrs; conditions: HL-60, 48 h; method in brief: as §2
[25] = tested on: HCT-116; test: Growth inhibition of human HCT116 cells after 48 hrs; conditions: HCT-116, 48 h; method in brief: as §2
[26] = tested on: U-251; test: Growth inhibition of human U251 cells after 48 hrs; conditions: U-251, 48 h; method in brief: as §3
[27] = tested on: HOP-92; test: Growth inhibition of human HOP92 cells after 48 hrs; conditions: HOP-92, 48 h; method in brief: as §2
[28] = tested on: OVCAR-5; test: Growth inhibition of human OVCAR5 cells after 48 hrs; conditions: OVCAR-5, 48 h; method in brief: as §2
[29] = Growth inhibition of human HS578T cells after 48 hrs; conditions: Hs-578T; method in brief: as §2
[30] = tested on: SW-620; test: Growth inhibition of human SW620 cells after 48 hrs; conditions: SW-620, 48 h; method in brief: as §3
[31] = tested on: NCI-H522; test: Growth inhibition of human NCI-H522 cells after 48 hrs; conditions: NCI-H522, 48 h; method in brief: as §2
[32] = tested on: K562; test: Growth inhibition of human K562 cells after 48 hrs; conditions: K562, 48 h; method in brief: as §2
[33] = tested on: SF-295; test: Growth inhibition of human SF295 cells after 48 hrs; conditions: SF-295, 48 h; method in brief: as §2
[34] = tested on: HCC 2998; test: Growth inhibition of human HCC2998 cells after 48 hrs; conditions: HCC 2998, 48 h; method in brief: as §2
[35] = tested on: EKVX; test: Growth inhibition of human EKVX cells after 48 hrs; method in brief: as §2
[36] = tested on: A498; test: Growth inhibition of human A498 cells after 48 hrs; conditions: A498, 48 h; method in brief: as §2
[37] = tested on: SK-OV-3; test: Growth inhibition of human SKOV3 cells after 48 hrs; conditions: SK-OV-3, 48 h; method in brief: as §3
[38] = tested on: NCI-H460; test: Growth inhibition of human NCI-H460 cells after 48 hrs; conditions: NCI-H460, 48 h; method in brief: as §2
[39] = tested on: A549; test: Growth inhibition of human A549 cells after 48 hrs; conditions: A549, 48 h; method in brief: as §2
[40] = tested on: SK-MEL-2; test: Growth inhibition of human SK-MEL2 cells after 48 hrs; conditions: SK-MEL-2, 48 h; method in brief: as §2
[41] = tested on: M14; test: Growth inhibition of human M14 cells after 48 hrs; conditions: M14, 48 h; method in brief: as §2
[42] = tested on: NCI-H322M; test: Growth inhibition of human NCI-H322M cells after 48 hrs; method in brief: as §2
[43] = tested on: TK-10; test: Growth inhibition of human TK10 cells after 48 hrs; conditions: TK-10, 48 h; method in brief: as §3
[44] = tested on: OVCAR-8; test: Growth inhibition of human OVCAR8 cells after 48 hrs; conditions: OVCAR-8, 48 h; method in brief: as §2
[45] = tested on: RXF 393; test: Growth inhibition of human RXF393 cells after 48 hrs; conditions: RXF 393, 48 h; method in brief: as §2
[46] = tested on: RPMI-8226; test: Growth inhibition of human RPMI8226 cells after 48 hrs; conditions: RPMI-8226, 48 h; method in brief: as §2
[47] = tested on: MCF7; test: Growth inhibition of human MCF7 cells after 48 hrs; conditions: MCF7, 48 h; method in brief: as §2
[48] = tested on: HCT-15; test: Growth inhibition of human HCT15 cells after 48 hrs; conditions: HCT-15, 48 h; method in brief: as §2
[49] = tested on: NCI/ADR-RES; test: Growth inhibition of human NCI/ADR-RES cells after 48 hrs; method in brief: as §2
[50] = tested on: KM12; test: Growth inhibition of human KM12 cells after 48 hrs; conditions: KM12, 48 h; method in brief: as §2
[51] = tested on: OVCAR-3; test: Growth inhibition of human OVCAR-3 cells after 48 hrs; conditions: OVCAR-3, 48 h; method in brief: as §2
[52] = tested on: DU-145; test: Growth inhibition of human DU145 cells after 48 hrs; conditions: DU-145, 48 h; method in brief: as §2
[53] = tested on: NCI-H226; test: Growth inhibition of human NCI-H226 cells after 48 hrs; conditions: NCI-H226, 48 h; method in brief: as §2
[54] = tested on: SK-MEL-5; test: Growth inhibition of human SK-MEL5 cells after 48 hrs; conditions: SK-MEL-5, 48 h; method in brief: as §2
[55] = tested on: BT-549; test: Growth inhibition of human BT549 cells after 48 hrs; conditions: BT-549, 48 h; method in brief: as §2
[56] = tested on: SR; test: Growth inhibition of human SR cells after 48 hrs; method in brief: as §3
[57] = tested on: MDA-MB-231; test: Growth inhibition of human MDA-MB-231 cells after 48 hrs; conditions: MDA-MB-231, 48 h; method in brief: as §2
[58] = tested on: LOX IMVI; test: Growth inhibition of human LOXIMVI cells after 48 hrs; method in brief: as §2
[59] = tested on: COLO 205; test: Growth inhibition of human COLO205 cells after 48 hrs; conditions: COLO 205, 48 h; method in brief: as §2
[60] = tested on: MOLT-4; test: Growth inhibition of human MOLT4 cells after 48 hrs; conditions: MOLT-4, 48 h; method in brief: as §2
[61] = tested on: PC-3; test: Growth inhibition of human PC3 cells after 48 hrs; conditions: PC-3, 48 h; method in brief: as §2
[62] = tested on: IGROV-1; test: Growth inhibition of human IGROV1 cells after 48 hrs; conditions: IGROV-1, 48 h; method in brief: as §2

Structure (SMILES): Cn1c2ccccc2c2c(=O)n(CCCC(=O)O)c3c(-c4ccccc4)nnn3c21
Activity [1]: 95%
Activity [2]: 80%
Activity [3]: 87%

GI50 [8]: > 100 µM
GI50 [11]: > 100 µM
GI50 [15]: > 100 µM
GI50 [16]: > 100 µM
GI50 [18]: > 100 µM
GI50 [19]: > 100 µM
GI50 [20]: > 100 µM
GI50 [22]: > 100 µM
GI50 [23]: > 100 µM
GI50 [24]: > 100 µM
GI50 [25]: > 100 µM
GI50 [26]: > 100 µM
GI50 [28]: > 100 µM
GI50 [30]: > 100 µM
GI50 [31]: > 100 µM
GI50 [32]: > 100 µM
GI50 [34]: > 100 µM
GI50 [37]: > 100 µM
GI50 [38]: > 100 µM
GI50 [39]: > 100 µM
GI50 [40]: > 100 µM
GI50 [42]: > 100 µM
GI50 [44]: > 100 µM
GI50 [46]: > 100 µM
GI50 [47]: > 100 µM
GI50 [48]: > 100 µM
GI50 [51]: > 100 µM
GI50 [52]: > 100 µM
GI50 [53]: > 100 µM
GI50 [54]: > 100 µM
GI50 [55]: > 100 µM
GI50 [57]: > 100 µM
GI50 [59]: > 100 µM
GI50 [60]: > 100 µM
GI50 [61]: 30.2 µM
Structure (SMILES): COC(=O)C(Cc1c[nH]cn1)NC(=O)CNC(=O)CCCn1c(=O)c2c3ccccc3n(C)c2n2nnc(-c3ccccc3)c12 (stereo not given)
GI50 [4]: > 100 µM
GI50 [5]: > 100 µM
GI50 [6]: > 100 µM
GI50 [7]: > 100 µM
GI50 [9]: > 100 µM
GI50 [10]: > 100 µM
GI50 [12]: > 100 µM
GI50 [13]: > 100 µM
GI50 [14]: > 100 µM
GI50 [17]: > 100 µM
GI50 [21]: > 100 µM
GI50 [27]: > 100 µM
GI50 [29]: > 100 µM
GI50 [33]: > 100 µM
GI50 [35]: > 100 µM
GI50 [36]: > 100 µM
GI50 [41]: > 100 µM
GI50 [43]: > 100 µM
GI50 [45]: > 100 µM
GI50 [49]: > 100 µM
GI50 [50]: > 100 µM
GI50 [56]: > 100 µM
GI50 [58]: > 100 µM
GI50 [62]: 72.4 µM

Structure (SMILES): COC(=O)C(Cc1c[nH]cn1)NC(=O)CCCn1c(=O)c2c3ccccc3n(C)c2n2nnc(-c3ccccc3)c12 (stereo not given)
Activity [1]: 117%
Activity [2]: 116%
Activity [3]: 128%
